# SUMO1-SIM PPI = modulators of SUMO1 protein-protein interactions, primary screen, biochemical, uHTS | Small ubiquitin-related modifier 1 (Homo sapiens), P63165 | SUMO1 binding to a labelled peptide, TR-FRET, 1 h | inhibition, % at 20 µM | 0.33% of 360,000 active | AID 602429, 2012; in the data active = inhibition above about 37%
# STEP block = STEP phosphatase inhibitors, primary screen, biochemical, fluorescence intensity, uHTS; Tyrosine-protein phosphatase non-receptor type 5 (Homo sapiens), P54829; recombinant STEP, OMFP fluorogenic substrate; 0.25% of 360,000 active; inhibition, % at 20 µM; AID 588621, 2011;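 active = inhibition at 20 µM, scaled per plate between control wells, above about 37%, limit read from the data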;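 note: 0% = DMSO with enzyme and substrate and 100% = substrate only without enzyme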
#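 System: isolated STEP enzyme; schedule: 20 min enzyme reaction at room temperature, protected from light; medium: Bis-Tris buffer pH 6.0, 2.5 mM DTT, 0.005% Tween 20; signal: fluorescence, 480/540 nm; dosing: single compound dose of 20 µM, 1% DMSO final; also added: OMFP substrate, 25 µM final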
# Scp-1 inhibitor = Scp-1 phosphatase inhibitors, primary screen, biochemical, colorimetric, uHTS. Carboxy-terminal domain RNA polymerase II polypeptide A small phosphatase 1 (Homo …. Recombinant Scp1, phosphopeptide, malachite green phosphate absorbance. inhibition, % at 20 µM. 0.88% of 340,000 active;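 active = inhibition above about 50% at 20 µM, limit read from the data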;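 note: plate controls were DMSO wells with enzyme for no effect and wells lacking enzyme for full effect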
#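 assay system = SCP-1 phosphatase catalytic domain, residues 76-261 | buffer or medium = 50 mM Tris acetate pH 5.5, 0.005% Tween-20, 10 mM MgCl2 | incubation = enzyme reaction 45 min at room temperature, colour 5 min, stabilisation 30 min | signal = Phosphate-binding colour reagent, absorbance read at 630 nm | measure = % inhibition at 20 µM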
# LMPTP inh = LMPTP phosphatase inhibitors, primary screen, biochemical, fluorescence intensity, uHTS | 0.22% of 360,000 active | recombinant LMPTP-A, OMFP fluorogenic substrate | inhibition, % at 20 µM | Low molecular weight phosphotyrosine protein phosphatase (Homo sapiens), P24666;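 active = compounds that cut the enzyme signal by at least half of the control window in the single-dose screen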;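 note: plate controls were DMSO wells with enzyme plus substrate for no effect and substrate without enzyme for full effect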
#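 Material: LMPTP-A; amount: 0.625 nM enzyme; doses: single 20 µM dose; times: reaction 50 min, room temperature, dark; technique: fluorescence intensity of OMFP turnover product; benchmarks: no-enzyme and uninhibited controls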
# DNMT1 block = human DNMT1 methyltransferase inhibitors, primary screen, biochemical, molecular beacon, fluorescence, HinP1I cleavage, uHTS. inhibition (reported as % activation of signal), % at 10 µM. 0.83% of 360,000 active. AID 588458, 2011; in the data active = inhibition above about 50%
# Target sequence (P26358 504-1616 limits assumed): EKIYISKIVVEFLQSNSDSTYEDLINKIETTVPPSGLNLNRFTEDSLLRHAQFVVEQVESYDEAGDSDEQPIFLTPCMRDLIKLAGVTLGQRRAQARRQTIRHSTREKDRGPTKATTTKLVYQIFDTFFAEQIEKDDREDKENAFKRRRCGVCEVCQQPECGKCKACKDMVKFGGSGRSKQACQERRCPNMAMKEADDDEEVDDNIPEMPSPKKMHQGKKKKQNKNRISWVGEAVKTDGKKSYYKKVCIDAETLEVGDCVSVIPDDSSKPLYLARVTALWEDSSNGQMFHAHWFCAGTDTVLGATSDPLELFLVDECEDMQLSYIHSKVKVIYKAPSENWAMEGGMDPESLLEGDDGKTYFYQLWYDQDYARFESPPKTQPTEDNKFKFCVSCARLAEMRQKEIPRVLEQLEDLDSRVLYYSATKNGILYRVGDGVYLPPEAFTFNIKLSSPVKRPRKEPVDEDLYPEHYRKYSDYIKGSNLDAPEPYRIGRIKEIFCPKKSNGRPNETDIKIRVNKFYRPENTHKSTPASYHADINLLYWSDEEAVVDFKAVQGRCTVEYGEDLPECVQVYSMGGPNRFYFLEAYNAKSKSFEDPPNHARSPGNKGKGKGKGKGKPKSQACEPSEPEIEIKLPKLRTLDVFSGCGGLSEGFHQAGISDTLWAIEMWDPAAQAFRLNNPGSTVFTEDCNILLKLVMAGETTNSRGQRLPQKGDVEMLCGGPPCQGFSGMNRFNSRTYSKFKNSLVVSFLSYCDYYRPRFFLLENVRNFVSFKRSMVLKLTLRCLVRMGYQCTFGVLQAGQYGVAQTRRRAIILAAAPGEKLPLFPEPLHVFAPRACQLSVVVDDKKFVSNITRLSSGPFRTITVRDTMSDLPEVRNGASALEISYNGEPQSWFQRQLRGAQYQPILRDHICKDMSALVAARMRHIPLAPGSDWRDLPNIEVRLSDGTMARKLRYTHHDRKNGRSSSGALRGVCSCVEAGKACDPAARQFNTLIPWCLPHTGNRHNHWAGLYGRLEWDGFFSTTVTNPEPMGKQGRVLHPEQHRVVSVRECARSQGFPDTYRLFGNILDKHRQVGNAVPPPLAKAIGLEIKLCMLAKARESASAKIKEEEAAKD
# NadD block = inhibitors of S. aureus NadD, primary screen, biochemical, colorimetric, uHTS; inhibition, % at 20 µM; Nicotinate-nucleotide adenylyltransferase NadD (Staphylococcus aureus N315); purified NadD enzyme, colorimetric absorbance read-out; 0.78% of 360,000 active; in the data active = inhibition above about 26%
# Beacon interf DR = spectral interference with molecular beacon fluorescence, dose response, artefact control for DNMT1 inhibitor project, biochemical, fluorescent molecular beacon; 200 tested, under 10 active; spectral interference counter-screen; IC50, µM; shares compounds with DNMT1 block; call rule not given here
# DNMT1 confirm = DNMT1 methyltransferase inhibitor retest, confirmation, biochemical, molecular beacon, fluorescence, single concentration | shares compounds with DNMT1 block | DNMT1 molecular beacon HinP1I cleavage | inhibition, % at 10 µM | 8% of 2,300 active;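 active = average inhibition of at least 30% in the single-concentration confirmation test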
# DNMT1 interf = shows spectral interference in the DNMT1 beacon assay; activation (fluorescence interference), % at 10 µM; shares compounds with DNMT1 block; DNMT1 molecular beacon spectral interference counterscreen, fluorescence 485/520; 1% of 2,300 active;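 active = activation of at least 30% at 10 µM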;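 note: DNMT1 catalytic domain with a HinP1I cleavage step and a FAM/dabcyl DNA beacon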
# * hit, by the source's call; x = not tested or not shown. Sampled rows, rich in hits. Any-hit rate of the full collection: about 2.3%.
SMILES,SUMO1-SIM PPI,STEP block,Scp-1 inhibitor,LMPTP inh,DNMT1 block,NadD block,DNMT1 confirm,DNMT1 interf,others
CCCCc1c(C)nc2ccc(OC)cc2c1SCCC(=O)O,7,0,17,2,66*,1,5,3,
Cc1ccc(OCc2ccoc2C(=O)O)cc1C,4,4,50,0,54*,-3,4,-1,
COc1ccc(NC2CCCN(C(=O)Cn3ccc(C)n3)C2)cc1OC (configuration not stated),-2,0,-2,-1,1,-6,x,x,
CCCCN(C(=O)c1cccc(-n2cccc2)c1)c1c(N)n(Cc2ccccc2)c(=O)[nH]c1=O,33,7,x,10,92*,7,7,0,
COc1ccc(-c2nc3c(C(=O)NCCN(C)C)cccc3c3ccccc23)cc1,-30,1,10,-1,59*,0,22,-1,
Cc1ccc(S(=O)(=O)Cc2ccc(C(=O)N3CCCCCC3)o2)cc1,6,5,18,-1,7,2,x,x,
COc1cccc(C(=O)/C=C/Nc2ccc(S(=O)(=O)Nc3cc(OC)nc(OC)n3)cc2)c1,-1,6,-3,2,0,8,x,x,
CC1=Nn2c(nnc2-c2cc(-c3ccccc3)n[nH]2)SC1,-2,-2,-2,2,-7,7,x,x,
Cn1c(N)c(C(=O)COC(=O)/C=C/c2cccc(Cl)c2)c(=O)n(C)c1=O,-10,0,-8,12,66*,0,3,4,
CCN(CC)c1ccc2cc(C=O)c(=O)oc2c1,-37,-46,19,5,71*,5,39*,59*,
Cc1cc(-c2ccccc2)oc(=O)c1NC(=O)c1ccccc1,-16,-3,0,-1,-2,17,x,x,
CCOC(=O)CN1C(=O)S/C(=C/c2ccc(OC)c([N+](=O)[O-])c2)C1=O,-14,-3,-10,1,0,-6,x,x,
CCc1nnc2n1N=C(c1ccc(-c3cc(Cl)ccc3Cl)o1)CS2,-5,4,5,6,66*,18,4,0,
COc1ccc(CCN(C)C(=O)CCNS(=O)(=O)c2ccccc2C(F)(F)F)cc1OC,-2,2,-8,-1,5,0,x,x,
O=c1[nH]c(Nc2ccccc2)cc2cc(Br)ccc12,37,29,2,32,92*,2,0,0,
C=CCn1c(SCC(=O)NCc2ccc3c(c2)OCO3)nc2scc(-c3ccccc3)c2c1=O,-2,2,-10,2,1,-5,x,x,
CC1=NN(c2cccc(C(=O)O)c2)C(=O)/C1=C\C=C\c1ccco1,25,41*,80*,15,106*,0,107*,-5,Beacon interf DR=>99
O=C(Oc1ccc2c(c1)OCO2)c1cc2c(s1)CCC2,1,7,65*,52*,100*,24,17,-1,
Cc1ccc(S(=O)(=O)N2[C@H](CC(=O)c3cccs3)OC[C@@H]2C(C)C)cc1,-6,x,x,-1,x,x,x,x,

# From PubChem
